# A number with no mark means an inactive call. Inconclusive results are not listed. Activity calls are given as the source filed them.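 How the source made its calls, unless noted: active means viability at or below 27.92% in each of two runs, the all-compound median minus 4 SD; inconclusive means no clear call, values can overlap the other calls; inactive means the rest.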
# Legend:
# [1] = OD615 S. cerevisiae growth inhibition, permissive medium, pilot counter-assay, permissive growth control for S. cerevisiae lifespan shortening project (AID 705;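 active means growth inhibition above 25% in both replicates, a cutoff set 3 SD above the mean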); details: OD615, 24 h, at 10 µM, hits give high values
# In short: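 Material: engineered DeaD yeast; Compound: one dose 10 µM, DMSO 0.25% final; Detection: absorbance (optical density) at 615 nm; Buffer or medium: permissive raffinose/galactose medium; Timing: 24 h exposure, 30 °C.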
# [2] = Restrictive medium S. cerevisiae growth inhibition, OD615, pilot screen of yeast lifespan reduction project, restrictive growth control (AID 706;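 active means growth inhibition above a set limit, 3 SD over mean compound inhibition, in both replicates, cut at about 43% in these data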;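 further: modified DeaD lifespan yeast strain shifted to restrictive glucose medium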); details: OD615, 48 h, at 10 µM, hits give high values
# In short: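 Buffer or medium: restrictive glucose medium (CSMM-D); test system: modified S. cerevisiae; doses: single dose of 10 µM compound final, 0.25% DMSO; schedule: 48 h compound exposure at 30 °C; detection: absorbance (optical density) measured at 615 nm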
# [3] = viability gain of MRP-1-high H69AR cells under doxorubicin, pilot screen, MRP-1 activator project, CellTiter-Glo, duplicate (AID 807;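 active means viability increase at or above a cutoff of the median across tested compounds plus 3 SD, cut at about 8.5% in these data, passing the limit was not always enough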;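 further: compound pretreatment 18-22 h then 72 h combined with doxorubicin; 0% = doxorubicin alone and 100% = vehicle without doxorubicin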); details: H69AR viability with doxorubicin, CellTiter-Glo luminescence; at 10 µM; hits give high values
# [4] = growth suppression of beta-catenin knockout HCT116, pilot screen, human colon tumor cells (AID 823;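 active means cell viability at or below a set limit in both duplicate runs, the limit being the all-compound median minus 4 SD, cut at about 23% in these data, passing the limit was not always enough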;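 further: 0% = wells killed by 20 µM Hyamine and 100% = untreated DMSO cell wells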); details: CellTiter-Glo, 60 h, at 10 µM, hits give low values
# [5] = growth suppression of PTEN-deleted HCT116, pilot screen, cell-based, HCT116 clonal line, CellTiter-Glo (AID 824); details: 60 h, at 10 µM, hits give low values;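 further: 0% = 20 µM Hyamine control and 100% = vehicle cell control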
# [6] = inhibitors of the yeast RAM network, pilot screen, dse1pr::URA3 reporter, 5-FOA selection (AID 869;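 active means inhibition over a set limit, the all-compound mean plus 3 SD, in both replicate runs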;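 further: 0% = DMSO wells with no growth and 100% = 10 µM 1-NA-PP1 with full growth; RAM network block rescues cells from 5-FOA so hits raise OD615 growth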); details: S. cerevisiae dse1pr::URA3 5-FOA growth, OD615, 2 d; at 10 µM; hits give high values; strain carries analog-sensitive mutant Cbk1 kinase
# [7] = RAM signaling pathway blockade in yeast – S. cerevisiae, Pdr1DBD-CYC8 efflux-inhibited sensitized strain, primary screen (AID 1298;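 active means RAM network inhibition above 8.4% in each of two replicates, 3 SD over the compound average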;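 further: 0% = DMSO untreated cells without growth and 100% = 10 µM 1-NA-PP1 full growth; higher means more yeast growth rescued from 5-FOA killing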); details: S. cerevisiae cbk1-as DSE1-URA3 strain, 5-FOA growth OD615, 2 d; at 50 µM; hits give high values
Compound,growth inhibition [1] [%],growth inhibition [2],viability increase [3] [%],viability [4] [%],viability [5] [%],inhibition [6] [%],RAM network inhibition [7] [%]
CN(Cc1ccccc1)C(=O)c1ccc2c(c1)OCCO2,-14.5,-4.09%,-0.29,89.5,94.6,1.48,3.49
CCc1c(C)sc(NC(=O)c2cc(C3CC3)on2)c1C#N,-7.33,15%,1.11,99,102,3.36,-0.84
O=C(Cn1cc2c(n1)CCCC2)Nc1cc(-c2cccc(Cl)c2)no1,3.94,3.73%,0.67,99.2,87.2,0.9,2.24
COc1ccc(-c2cc(C(F)(F)F)n3nc(C(=O)N4CCCC4)cc3n2)cc1,-5.39,-2.34%,-3.39,93.9,84.7,1.71,7.1
CC(C)(C)NC(=O)Cn1c(=O)oc2cc(S(=O)(=O)N3CCc4ccccc43)ccc21,0.45,-12.1%,-3.16,90,89.5,0.05,7.21
O=C1c2ccccc2C(=O)N1CCCc1nc(-c2ccc(Cl)cc2)no1,-1.86,-5.26%,-1.79,102,100,4.25,2.37
CC1(C)CCCC2=C1CC1C(=O)N(O)C(=O)C1C2 (configuration not stated),-8.79,-12.1%,-1.21,102,87.8,1.96,1.62
NC(=O)c1cc(N2C(=O)C3CC=CCC3C2=O)ccc1N1CCCCC1 (configuration not stated),-21.2,-3.95%,0.16,93.1,92.4,1.98,4.2
CCN(CC)S(=O)(=O)c1cccc(-c2nnc(SCc3nnc(-c4cccs4)o3)n2N)c1,5.53,46.4% (active),0.28,86.5,92.5,1.85,3.12
CC1CCC(n2c(=S)[nH]c3ccccc3c2=O)CC1 (configuration not stated),13,23%,-4.34,81.5,75.4,0.285,5.25
COc1cccc(C(=O)Nc2cc(=O)n(C)c(=O)n2C)c1OC,-1.72,-6.04%,-2.46,105,98.8,1.94,1.14
COc1ccccc1CNC(=O)C1COc2ccccc2O1 (configuration not stated),-13.9,-2.38%,0.65,98.8,88.5,2.73,2.77
CCCn1c(CNC(=O)c2cccs2)nc2ccccc21,-9.53,-7.64%,-1.28,101,103,2.32,2.11
O=C(C1CCN(S(=O)(=O)c2ccc(F)cc2)CC1)N1CCOCC1,-6.2,-6.82%,0.84,103,103,2.23,1.75
O=C(O)CCc1n[nH]c(=S)[nH]c1=O,-5.76,-17.3%,-1.6,102,106,0.76,-0.69
COc1ccccc1-c1cc(C(=O)N2CCCCC2)no1,-6.35,11.2%,-0.55,103,93.2,2.1,4.18
CCNC(=O)CN(c1ccc(CC)cc1)S(C)(=O)=O,-5,-18%,-0.8,97.9,106,0.76,1.88
COc1ccc(Cc2nnc(SC)[nH]c2=O)cc1OC,0.615,-16.6%,-1.67,101,99.4,0.225,1.41

Compound,growth inhibition [1] [%],growth inhibition [2],viability increase [3] [%],viability [4] [%],viability [5] [%],inhibition [6] [%],RAM network inhibition [7] [%]
CCCc1nc(SCC(=O)NCc2ccc3c(c2)OCO3)c2c(=O)n(C)c(=O)n(C)c2n1,1.28,7.41%,-6.51,61.1,57.5,2.25,5.66
Cc1nc2sc(C(c3ccccc3)N3CCN(CCO)CC3)c(O)n2n1 (configuration not stated),-5.65,-2.6%,-1.6,106,98.6,1.32,4.51
CC(CN(C)Cc1ccccc1)OC(=O)C1COc2ccccc2O1 (configuration not stated),-9.66,6.59%,0.39,101,102,1.3,2.25
Cc1nn2cc(-c3ccccc3)nc2s1,-5.37,-7.45%,-1.05,93.3,91.6,0.575,4.7
CCOC(=O)N1CCC(Nc2cc(C)nc3c(-c4ccccc4OC)c(C)nn23)CC1,-2.85,-0.57%,-6.98,81.3,67.8,0.325,4.72
CCS(=O)(=O)NCc1csc(-c2ccccc2)n1,-0.375,-0.625%,-2,89.9,87.5,0.635,5.48
Cc1cccc(CSc2nnc(-c3ccccn3)n2N)c1,-6.39,14.2%,-2.01,103,94.4,0.655,0.89
CC1=CC(c2ccccc2)n2nc(NS(=O)(=O)c3ccc(C)cc3)nc2N1 (configuration not stated),-9.59,5.79%,-1.29,100,99.5,0.09,2.86
CCOC(=O)C1CCCN(C(=O)Cn2ncc3c(=O)oc4ccc(C)cc4c32)C1 (configuration not stated),-11.9,-24.9%,-1.41,106,95,2.19,3.43
COCCNC(=O)c1cc2c(=O)n(C)c3ccccc3c2n1C,-11.1,-7.54%,-4.57,84.4,84.4,2.69,0.36
COc1ccc(CCNC(=O)CCn2c(=O)oc3ccccc32)cc1OC,-6.99,-12.8%,-0.1,105,97.9,1.47,1.61
CCN(CC)Cc1c(O)ccc2c(-c3ccccc3)cc(=O)oc12,-5.29,-1.64%,-1.73,94.3,94.7,1.23,1.08
COc1nc(Nc2ccc(C(C)=O)cc2)nc(OC)n1,0.42,-4.17%,-4.04,99.5,97.9,1.75,6.28
O=C(COc1ccccc1Br)NCc1ccco1,2.92,8.48%,-3.54,97,102,1.51,3.3
CCOC(=O)N1CCN(C(c2ccc(C(C)C)cc2)c2sc3nc(C)nn3c2O)CC1 (configuration not stated),-1.48,-10.5%,2.48,102,91,0.2,0.93
Cc1ccc(-n2c3c(cc(C(=O)N4CCN(C)CC4)c2=O)C(=O)CC(C)(C)C3)cc1,-21.9,-9.49%,0.41,101,96.6,1.48,2.1
O=C(CSc1ccccn1)c1ccc2c(c1)OCO2,-3.07,9.94%,-0.21,99.2,96.2,0.92,2.86
O=C(NCCCN1CCOCC1)C1CCC(=O)N1CCc1ccccc1 (configuration not stated),-0.765,-7.29%,-0.18,103,96.7,3.66,0.63
